# Assay outcomes from PubChem.
# LEDGF integ inh – blocks HIV-1 LEDGF/p75-dependent DNA integration | TR-FRET IN-LEDGF/p75 DNA integration, Eu/Cy5 | inhibition, % at 3.7 µM | actives 0.64% (n = 370,000) | AID 743269;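 active means inhibition above the screen-wide mean plus 3 SD, cut at about 13% in these data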;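 further: signal is the Cy5 over europium emission ratio at 671 and 618 nm; 0% = plate median of compound wells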
# rCAG binder – binds r(CAG) RNA repeats; r(CAG) RNA repeat, TO-PRO-1 dye displacement fluorescence; inhibition, % at 3 µM; actives 1.3% (n = 370,000);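 active means inhibition above the plate cutoff, the mean of all test compounds on that plate plus 3 SD, cut at about 35% in these data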;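 further: 0% = DMSO alone and 100% = 100 µM mitoxantrone as full dye displacement; higher means more dye released from RNA so lower well fluorescence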
# MBD2 DNA inh – inhibitors of human MBD2 binding to methylated oligonucleotide; inhibition, % at 4.4 µM; actives 0.31% (n = 370,000); Q9UBB5; TR-FRET; in the data active means inhibition above about 13%
# UHRF1 binding – UHRF1 methyl-DNA binding inhibition; actives 0.75% (n = 370,000); AID 687016; inhibition, % at 4.4 µM; Q96T88; UHRF1 binding to methylated oligo, TR-FRET; in the data active means inhibition above about 21%;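 further: UHRF1 SRA domain binding a hemimethylated CpG hairpin DNA probe; 0% = median of test compound wells and 100% = reference inhibitor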
# CSN deneddyl inh – inhibitors of human CSN-mediated cullin deneddylation; actives 0.38% (n = 360,000); Q92905; inhibition, % at 12.5 µM; AID 651999; Purified CSN, SCF-Nedd8-OG deneddylation, fluorescence polarization;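 active means pattern-corrected inhibition above about 35%, with an unprinted fluorescence ratio check between 0.5 and 1.5, limit read from the data, passing the limit was not always enough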;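 further: 0% = enzyme with substrate and 100% = substrate without enzyme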
#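 Material: purified human Csn5 enzyme expressed in HEK293T cells / Medium: Tris buffer pH 7.5, NaCl, DTT, Tween-20, trehalose, ovalbumin / Compound dosing: 12.5 µM single point / Schedule: 90 min incubation of compound, enzyme and substrate at room temperature / Signal: fluorescence polarization of the substrate / Control set: no-enzyme wells high, enzyme-with-substrate wells low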
# ATG4B inh – ATG4B (human) cysteine protease inhibition | Q9Y4P1 | ATG4B cleavage of LC3-PLA2, NBD-HPC fluorescence, 1 h | inhibition, % at 8.33 µM | actives 0.51% (n = 340,000); in the data active means inhibition above about 40%
# Target sequence (Q9Y4P1 whole entry, looked up): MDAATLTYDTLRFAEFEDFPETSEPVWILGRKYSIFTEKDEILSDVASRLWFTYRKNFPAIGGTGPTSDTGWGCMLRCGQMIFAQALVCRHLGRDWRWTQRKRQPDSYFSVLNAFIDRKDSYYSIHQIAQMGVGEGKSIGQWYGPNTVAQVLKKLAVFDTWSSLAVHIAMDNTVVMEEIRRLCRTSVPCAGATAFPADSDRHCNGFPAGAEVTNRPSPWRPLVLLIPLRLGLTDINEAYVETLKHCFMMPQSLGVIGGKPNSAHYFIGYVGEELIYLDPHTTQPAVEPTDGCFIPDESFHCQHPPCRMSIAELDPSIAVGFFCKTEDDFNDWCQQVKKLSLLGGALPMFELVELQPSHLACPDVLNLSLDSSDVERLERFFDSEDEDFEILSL
# ATG4B conf – ATG4B (human) inhibition, single-dose confirmed; shares compounds with ATG4B inh; inhibition, % at 8.33 µM; ATG4B protease fluorescent substrate cleavage assay; actives 92% (n = 320); in the data active means inhibition above about 39%
# PLA2 ctr – inhibits human PLA2, flagging false ATG4B inhibitors | shares compounds with ATG4B inh | purified PLA2, NBD-C6-HPC fluorescence, 45 min | inhibition, % at 8.33 µM | actives 66% (n = 1,600) | AID 588402; in the data active means inhibition above about 50%
# Target sequence (P04054 whole entry, looked up): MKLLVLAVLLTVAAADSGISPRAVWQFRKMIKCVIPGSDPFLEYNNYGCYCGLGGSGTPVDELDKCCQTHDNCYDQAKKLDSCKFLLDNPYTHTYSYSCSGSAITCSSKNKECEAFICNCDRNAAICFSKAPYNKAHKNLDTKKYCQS
# Numbers without * were called inactive; / = no result given. Compounds with a hit are over-represented: about 3.1% of the library has one in this group of screens.
SMILES,LEDGF integ inh,rCAG binder,MBD2 DNA inh,UHRF1 binding,CSN deneddyl inh,ATG4B inh,PLA2 ctr,others
CCCCCOc1ccc(CSC(=N)N)cc1[N+](=O)[O-],-3,16,-7,-3,6,64*,61*,
COC(=O)[C@H]1C[C@@]2(n3ccc4ccccc43)c3ccccc3N(S(=O)(=O)c3ccccc3)[C@H]2N1C(=O)CNC1CCCCC1,0,7,8,2,/,/,/,
Cc1ccc(S(=O)(=O)NCc2c(Cl)cccc2Oc2ccccc2)cc1,/,/,/,/,3,63*,59*,
O=C(/C=C\c1ccco1)NC(=S)Nc1ccccc1O,9,26,0,-3,9,5,/,
O=C(CSc1nccn1-c1ncc(C(F)(F)F)cc1Cl)c1ccc(Br)cc1,/,/,/,/,8,104*,10,
O=C(COc1ccccc1-c1ccccc1)NCc1cccc(Cl)c1,-1,1,3,-1,1,56*,44,ATG4B conf=57*
CCOC(=O)c1ccc(NC(=S)NCc2ccc(F)cc2)cc1,10,8,-2,-1,-6,44*,56*,
Fc1ccc(Cn2ccc3ccc(-c4ccc5ccn(Cc6ccc(F)cc6)c5c4)cc32)cc1,-2,10,-4,-1,/,/,/,
COc1ccc(C=CC(=O)c2ccc(OCc3ccccc3)c(OC)c2)cc1OC,-10,11,0,5,8,/,/,
CC1CC(C)CN(C(=O)c2ccc3c(c2NCCO)C(=O)c2ccccc2C3=O)C1 (stereo unspecified),-1,0,-15,-6,0,59*,67*,
CCN(c1ccc(OC)cc1)S(=O)(=O)N1CCCC(C(=O)NCc2ccccc2Br)C1 (stereo unspecified),0,-6,0,-5,-1,57*,58*,
O=C(N/N=C/C=C/c1ccccc1[N+](=O)[O-])c1cc(-c2ccccc2)n[nH]1,4,9,-3,-3,0,47*,25,
N=C(N)c1ccc(N=Nc2c(O)ccc3c2[nH]c2ccccc23)cc1,0,26,11,16,105,86*,18,ATG4B conf=38*
C=CCN1C(c2ccc(Br)cc2)=CS/C1=C(\C#N)c1nnc(N2CCOCC2)n1-c1ccccc1,-3,6,-2,-2,-1,52*,69*,
CCC(NC(=O)CCCN1C(=O)COc2ccc(C)cc21)c1ccccc1 (stereo unspecified),0,-2,-8,-1,/,/,/,
C=CCNC(=O)CN(C(=O)c1csc2ccc(Cl)cc12)c1cccc(Br)c1,5,3,-3,-3,/,/,/,
Cc1cc(OCC(=O)Nc2ccc(S(=O)(=O)NC3=NCCCCC3)cc2)c(C(C)C)cc1Cl,-2,6,6,0,1,48*,56*,
COc1ccc(CC(=O)Nc2cc(Cl)ccc2C(=O)O)cc1,4,9,3,1,-3,-4,/,
COC(=O)[C@]12C[C@H](CC(=O)N3CCN(C(=O)c4ccco4)CC3)C(=O)N(Cc3ccc4c(c3)OCO4)C1=C[C@H](C(C)C)O[C@@H]2C1CC1,-4,6,0,5,/,/,/,
Cc1nn(-c2ccccc2)c2sc(C(=O)NC3CCCCCCC3)cc12,1,10,1,4,/,/,/,
CC(C)n1c(O)c(N=NC(=O)CNC(=O)Cc2ccc(Cl)cc2)c2ccccc21,-3,-2,0,-2,4,-5,/,
CN(C)S(=O)(=O)c1ccc2[nH]cc(/C=C/c3nc4ccccc4c(=O)n3-c3ccccc3)c2c1,0,12,3,4,-5,42*,9,ATG4B conf=105*
O=C(COC(=O)c1ccc(O)cc1O)N=c1sccn1Cc1ccccc1Cl,1,11,-5,-2,0,43*,57*,
COc1ccc(C2CC(O)(c3ccccc3)Oc3c(C)ccc(C)c32)cc1 (stereo unspecified),0,-2,1,7,-3,56*,65*,
COc1cc(OC)cc(-c2nc3ccccc3c(=O)n2OC(=O)c2ccccc2C)c1,2,2,3,-2,0,45*,31,ATG4B conf=67*
SMILES,LEDGF integ inh,rCAG binder,MBD2 DNA inh,UHRF1 binding,CSN deneddyl inh,ATG4B inh,PLA2 ctr,others
O=C(Nc1sc2c(c1-c1nc3ccccc3s1)CCNC2)C(F)(F)F,-3,/,-2,-57,/,/,/,
O=S1(=O)c2c(cccc2N2CCC[C@@H]2CO)O[C@@H]2CCN1C2,-9,2,7,9,/,/,/,
Cc1cccc(/C=C/c2onc(C)c2S(=O)(=O)N2CCC(C(=O)N3CCCCCC3)CC2)c1,6,8,2,-3,-4,40*,52*,
COc1cc(Nc2nc3ccccc3nc2NS(=O)(=O)c2ccc([N+](=O)[O-])cc2)cc(OC)c1OC,-2,6,2,0,-3,2,/,
COc1cc(OC)cc(-c2nnc(SCc3c(F)cccc3Cl)o2)c1,3,-3,3,-3,6,59*,58*,
CC(C)(C)c1ccc(-c2nc(NCc3cccnc3)c3ccccc3n2)cc1,1,7,-2,3,-7,68*,82*,
CCCCCCCCN1C(=O)[C@@H](CC(=O)N2CCC(c3ccccc3)CC2)C[C@@]2(C(=O)OC)C1=C[C@H](COCc1ccccc1)O[C@@H]2C,2,7,-2,1,/,/,/,
O=S1(=O)c2ccc(Br)cc2OC[C@@H](Cc2ccccc2)N1Cc1cn(CC2CCCCC2)nn1,3,3,-1,2,/,/,/,
COc1ccc(-c2ccc(C#N)c(SCC(=O)Nc3sc4c(c3C#N)CCC4)n2)cc1OC,0,9,0,-2,121,73*,-4,ATG4B conf=84*
O=C(CSc1ccccc1)NC1CCCCN(Cc2cccc(Cl)c2)C1=O (stereo unspecified),-3,3,1,-1,/,/,/,
CC1CC(C)CN(C(=O)c2ccc(S(=O)(=O)N3CC(C)CC(C)C3)cc2)C1 (stereo unspecified),4,-1,-1,0,5,51*,66*,
COc1ccccc1CNC(=O)c1ccccc1OCc1ccc(F)cc1,0,-7,-2,3,-3,44*,28,ATG4B conf=75*
COc1ccc(N/C(=C2\CCCC2=O)C2CCCCC2)cc1,-4,2,-6,-2,0,56*,60*,
O=c1c2ccccc2nc(-c2ccoc2)n1CCc1ccccc1,-1,-2,-1,-2,-2,42*,36,ATG4B conf=65*
CCc1ccc(CNC(=O)C2CCCN(c3nnc(C)c4c(C)n(-c5ccccc5)nc34)C2)cc1 (stereo unspecified),1,-9,3,0,13,-4,/,
